Assay results from ChEMBL document CHEMBL3232890, “Novel structural hybrids of pyrazolobenzothiazines with benzimidazoles as cholinesterase inhibitors” (Eur J Med Chem, 2014).
Structures can show the parent of a compound that is named as a salt.

Experiments:
[1] = Inhibition of electric eel AChE type VI-S using acetylthiocholine iodide as substrate preincubated with enzyme for 10 mins prior to substrate challenge for 15 mins by Ellman's method; design: species or system Electrophorus electricus
Outline: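 Enzyme was EeAChE at 0.5 U/mg or equine BuChE at 3.4 U/mg, diluted in Tris-HCl with 0.1% BSA. Eight to ten serial dilutions were preincubated for 10 min at 25 °C, then incubated for 15 min at 25 °C, and read at 405 nm in triplicate. IC50 came from linear regression.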

Cholinesterase = Cholinesterase (Equus caballus, UniProt P81908); assay: Inhibition of BuChE in equine serum using butyrylthiocholine chloride as substrate preincubated with enzyme for 10 mins prior to substrate challenge for 15 mins by Ellman's method
Sequence of Cholinesterase (P81908 whole entry): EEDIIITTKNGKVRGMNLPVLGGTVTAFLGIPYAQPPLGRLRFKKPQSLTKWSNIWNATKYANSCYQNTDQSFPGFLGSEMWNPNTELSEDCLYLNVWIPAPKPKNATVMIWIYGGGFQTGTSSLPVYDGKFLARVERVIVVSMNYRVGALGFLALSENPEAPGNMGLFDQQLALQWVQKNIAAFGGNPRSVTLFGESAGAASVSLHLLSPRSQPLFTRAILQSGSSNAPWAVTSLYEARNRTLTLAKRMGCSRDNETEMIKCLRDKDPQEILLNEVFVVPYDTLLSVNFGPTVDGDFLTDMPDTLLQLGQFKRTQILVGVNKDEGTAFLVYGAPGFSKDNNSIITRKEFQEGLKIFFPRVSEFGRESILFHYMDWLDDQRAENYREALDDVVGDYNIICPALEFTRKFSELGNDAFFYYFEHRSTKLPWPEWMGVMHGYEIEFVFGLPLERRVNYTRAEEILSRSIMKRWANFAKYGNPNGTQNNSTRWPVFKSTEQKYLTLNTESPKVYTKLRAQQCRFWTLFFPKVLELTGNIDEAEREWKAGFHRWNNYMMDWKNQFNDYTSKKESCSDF

[2] = molecular target: Cholinesterase (Equus caballus) (UniProt P81908); assay: Inhibition of BuChE in equine serum using butyrylthiocholine chloride as substrate at 500 uM preincubated with enzyme for 10 mins prior to substrate challenge for 15 mins by Ellman's method
Sequence of Cholinesterase (Equus caballus) (P81908 whole entry): as above
Outline: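 The compound was added from DMSO (1% final) at 0.5 mM final. Enzyme and compound were preincubated for 10 min at 25 °C, then incubated for 15 min at 25 °C, and absorbance was read at 405 nm. Blanks lacked enzyme or substrate.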

CN1c2c(nn(-c3ccc(-c4nc5cc(C(=O)O)ccc5[nH]4)cc3)c2-c2ccccc2)-c2ccccc2S1(=O)=O
IC50 [1]: 6110 nM | IC50 (Cholinesterase): 4620 nM

CN1c2c(nn(-c3ccc(-c4nc5ccccc5o4)cc3)c2-c2ccccc2)-c2ccccc2S1(=O)=O
inhibition [2]: 36.5% | IC50 [1]: 54 nM

CN1c2c(nn(-c3ccc(-c4nc5cncnc5[nH]4)cc3)c2-c2ccccc2)-c2ccccc2S1(=O)=O
IC50 [1]: 5220 nM | IC50 (Cholinesterase): 1330 nM

Cc1c2c(nn1-c1ccc(-c3nc4cc(Br)ccc4[nH]3)cc1)-c1ccccc1S(=O)(=O)N2C
IC50 [1]: 541 nM | IC50 (Cholinesterase): 49 nM

CCOC(=O)c1ccc2[nH]c(-c3ccc(-n4nc5c(c4-c4ccccc4)N(C)S(=O)(=O)c4ccccc4-5)cc3)nc2c1
IC50 [1]: 13 nM | IC50 (Cholinesterase): 180 nM

CCOC(=O)c1ccc2[nH]c(-c3ccc(-n4nc5c(c4C)N(C)S(=O)(=O)c4ccccc4-5)cc3)nc2c1
inhibition [2]: 29.5% | IC50 [1]: 993 nM

Cc1c2c(nn1-c1ccc(-c3nc4cc([N+](=O)[O-])ccc4[nH]3)cc1)-c1ccccc1S(=O)(=O)N2C
inhibition [2]: 38.5% | IC50 [1]: 492 nM

CN1c2c(nn(-c3ccc(-c4nc5cc(Cl)ccc5[nH]4)cc3)c2-c2ccccc2)-c2ccccc2S1(=O)=O
IC50 [1]: 3020 nM | IC50 (Cholinesterase): 9940 nM

CN1c2c(nn(-c3ccc(-c4nc5cc([N+](=O)[O-])ccc5[nH]4)cc3)c2-c2ccccc2)-c2ccccc2S1(=O)=O
inhibition [2]: 30.7% | IC50 [1]: 7940 nM

Cc1ccc2[nH]c(-c3ccc(-n4nc5c(c4C)N(C)S(=O)(=O)c4ccccc4-5)cc3)nc2c1
IC50 [1]: 7530 nM | IC50 (Cholinesterase): 41 nM

Cc1c2c(nn1-c1ccc(-c3nc4cc(C(=O)O)ccc4[nH]3)cc1)-c1ccccc1S(=O)(=O)N2C
IC50 [1]: 1130 nM | IC50 (Cholinesterase): 26 nM

Cc1cc2nc(-c3ccc(-n4nc5c(c4C)N(C)S(=O)(=O)c4ccccc4-5)cc3)[nH]c2cc1C
IC50 [1]: 41 nM | IC50 (Cholinesterase): 273 nM

COc1ccc2[nH]c(-c3ccc(-n4nc5c(c4C)N(C)S(=O)(=O)c4ccccc4-5)cc3)nc2c1
IC50 [1]: 1140 nM | IC50 (Cholinesterase): 6920 nM

Cc1c2c(nn1-c1ccc(-c3nc4cc(Cl)ccc4[nH]3)cc1)-c1ccccc1S(=O)(=O)N2C
inhibition [2]: 38.7% | IC50 [1]: 1020 nM

COc1ccc2[nH]c(-c3ccc(-n4nc5c(c4-c4ccccc4)N(C)S(=O)(=O)c4ccccc4-5)cc3)nc2c1
inhibition [2]: 37.3% | IC50 [1]: 7130 nM

Cc1c2c(nn1-c1ccc(-c3nc4ccccc4o3)cc1)-c1ccccc1S(=O)(=O)N2C
IC50 [1]: 6920 nM | IC50 (Cholinesterase): 17 nM

Cc1ccc2[nH]c(-c3ccc(-n4nc5c(c4-c4ccccc4)N(C)S(=O)(=O)c4ccccc4-5)cc3)nc2c1
inhibition [2]: 31.8% | IC50 [1]: 122 nM

Cc1c2c(nn1-c1ccc(-c3nc4cncnc4[nH]3)cc1)-c1ccccc1S(=O)(=O)N2C
inhibition [2]: 35.5% | IC50 [1]: 1950 nM

CN1c2c(nn(-c3ccc(-c4nc5ccccc5[nH]4)cc3)c2-c2ccccc2)-c2ccccc2S1(=O)=O
IC50 [1]: 11 nM | IC50 (Cholinesterase): 43 nM

Cc1c2c(nn1-c1ccc(-c3nc4ccccc4[nH]3)cc1)-c1ccccc1S(=O)(=O)N2C
IC50 [1]: 2910 nM | IC50 (Cholinesterase): 43 nM

CN1c2c(nn(-c3ccc(-c4nc5cc(Br)ccc5[nH]4)cc3)c2-c2ccccc2)-c2ccccc2S1(=O)=O
IC50 [1]: 6900 nM | IC50 (Cholinesterase): 3230 nM

CN(C)C(=O)Oc1cccc([N+](C)(C)C)c1 [NEOSTIGMINE]
IC50 [1]: 22200 nM | IC50 (Cholinesterase): 49600 nM

Cc1cc2nc(-c3ccc(-n4nc5c(c4-c4ccccc4)N(C)S(=O)(=O)c4ccccc4-5)cc3)[nH]c2cc1C
inhibition [2]: 34.1% | IC50 [1]: 3820 nM

COc1cc2c(cc1OC)C(=O)C(CC1CCN(Cc3ccccc3)CC1)C2 (configuration not stated) [DONEPEZIL HYDROCHLORIDE]
IC50 [1]: 32 nM
